Assay outcomes: PubChem, several laboratories
An excerpt weighted towards active compounds, which were near 1.7% of everything screened.
Pemphigus Ab inh = inhibitors of pemphigus antibody binding to DSG3, primary screen, biochemical, bead-based, flow cytometry, scFv-GFP | binding (percent of control), % at 10 µM | 0.48% of 310,000 active | DSG3-coupled beads, scFv-anti-DSG3-GFP binding; active compounds read low | Desmoglein-3 (Homo sapiens), P32926;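 active = binding more than 3 SD below its plate's average and above zero; inconclusive = below that plate limit but binding exactly zero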;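 note: hits lower antibody fragment binding to DSG3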
Target sequence (P32926 whole entry, looked up, the tested form may be a part): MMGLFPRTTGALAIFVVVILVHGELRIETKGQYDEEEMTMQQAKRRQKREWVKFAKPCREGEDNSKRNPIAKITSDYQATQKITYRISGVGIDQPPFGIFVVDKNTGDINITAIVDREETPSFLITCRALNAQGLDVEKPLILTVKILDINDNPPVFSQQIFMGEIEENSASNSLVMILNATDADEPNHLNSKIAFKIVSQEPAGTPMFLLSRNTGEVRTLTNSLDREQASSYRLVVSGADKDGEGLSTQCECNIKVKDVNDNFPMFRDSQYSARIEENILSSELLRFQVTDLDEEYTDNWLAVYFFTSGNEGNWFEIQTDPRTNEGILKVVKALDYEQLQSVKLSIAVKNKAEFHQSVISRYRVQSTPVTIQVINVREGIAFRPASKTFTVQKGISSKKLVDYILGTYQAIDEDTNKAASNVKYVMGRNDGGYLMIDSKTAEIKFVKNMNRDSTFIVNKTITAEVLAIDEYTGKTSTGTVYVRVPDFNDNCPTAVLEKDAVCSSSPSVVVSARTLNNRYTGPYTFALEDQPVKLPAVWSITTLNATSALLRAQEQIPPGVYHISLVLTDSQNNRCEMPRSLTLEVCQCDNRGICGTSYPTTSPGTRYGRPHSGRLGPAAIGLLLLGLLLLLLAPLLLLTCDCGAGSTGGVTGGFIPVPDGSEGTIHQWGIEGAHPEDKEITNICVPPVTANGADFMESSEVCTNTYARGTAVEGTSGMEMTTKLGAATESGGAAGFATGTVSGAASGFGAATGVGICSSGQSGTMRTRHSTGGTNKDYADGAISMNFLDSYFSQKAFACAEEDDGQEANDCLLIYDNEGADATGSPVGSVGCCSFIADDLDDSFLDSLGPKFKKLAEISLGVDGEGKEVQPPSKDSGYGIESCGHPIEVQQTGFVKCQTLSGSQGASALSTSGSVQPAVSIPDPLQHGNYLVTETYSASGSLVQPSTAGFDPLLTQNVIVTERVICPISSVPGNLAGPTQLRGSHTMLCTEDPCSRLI
Neddyl block = inhibitors of cullin neddylation, primary screen, biochemical, TR-FRET, uHTS, NAE and Ubc12. 0.58% of 360,000 active. inhibition, % at 25 µM. NEDD8-conjugating enzyme Ubc12 (Homo sapiens) + NEDD8-activating enzyme E1 regulatory …. AID 651699, 2012; in the data active = inhibition above about 36%
Arr AP2 block = inhibitors of beta-arrestin/AP2 binding, primary screen, biochemical, GPCR trafficking, flow cytometry; AID 504490, 2011; FITC-arrestin peptide / GST-AP2 beads; AP2 beta2 appendage carries R879A mutation; 0.31% of 340,000 active; inhibition, % at 10 µM;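 active = inhibition above a set limit, near 3 SD of compounds lacking own fluorescence, cut at about 54% in these data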
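System: GST-AP2 R879A glutathione beads; medium: PBS, Tween 20 0.05%, BSA 0.1%; reagent: fluorescein-tagged arrestin peptide at 50 nM final; schedule: pre-incubation 12 min, peptide binding 1 h, room temperature; detection: flow cytometry, FL1 (488/535 nm); read-out: inhibition as reduced fluorescein signal on beads, percent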
Efflux pump mplx = inhibitors of Candida efflux pumps in yeast, primary screen, S. cerevisiae, Nile Red, multiplex; inhibition, % at 10 µM; S. cerevisiae Candida pump triplex; 0.44% of 330,000 active;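 active = plate passing quality check with inhibition over a set limit, or well fluorescence over plate mean plus 4 SD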;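 note: Nile Red retained in pooled yeast measured as flow cytometry median fluorescence; higher means more Nile Red kept so more efflux inhibition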
Neddyl conf = blockade of NEDD8 conjugation to cullin – biochemical, TR-FRET, single concentration, confirmation | shares compounds with Neddyl block | TR-FRET cullin neddylation biochemical assay | calls only at 25 µM | 13% of 1,800 active; in the data active = inhibition above about 40%;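 note: neddylation substrate is the cullin 1 ring ligase complex with SKP2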
Hits are given with their value; – = inactive; ? = inconclusive; · = not tested or not shown; + = active, no number.

SMILES	Pemphigus Ab inh	Neddyl block	Arr AP2 block	Efflux pump mplx	Neddyl conf
Cc1nn(CC(C)C)c(Cl)c1C(=O)NCC1CCCO1 (centres undefined)	–	–	·	·	·
O=C(CN1CCN(c2ccc(F)cc2)CC1)Nc1ccc(S(=O)(=O)N2CCOCC2)cc1	–	–	–	–	·
COC(=O)/C(=C\c1ccc2c(c1)c1ccccc1n2C)NC(=O)c1ccccc1	–	42	–	–	–
CN(C)S(=O)(=O)c1cccc(C(=O)NCC(C)(C)CNC(=O)c2cccc(S(=O)(=O)N(C)C)c2)c1	?	–	–	–	·
CC(C)(C)C(=O)Nc1nc(-c2ccccc2)ns1	–	–	–	–	·
COc1ccc2c(c1)c(C(=O)CNc1nc(C)cs1)c(C)n2C	–	39	–	–	–
Cc1ccc(C(=O)N/N=C/c2ccc(-c3cccc(Cl)c3)o2)cn1	–	–	–	–	·
CCc1nn2c(N(C)CCO)cc(C)nc2c1-c1ccc(F)cc1	–	43.6	–	–	–
Oc1ccc(/C=N/Nc2ccnc3cc(Cl)ccc23)cc1O	–	–	–	–	·
CCn1c2ccccc2c2nc3cc(OC)c(OC)cc3nc21	–	48	–	–	·
CC(CCc1ccccc1)NC(=O)COC(=O)c1cccc(N(C)C)c1 (centres undefined)	–	46.5	–	–	–
Cn1cc(CCNC(=O)C2CCC(=O)N(CCc3ccc(Cl)cc3)C2)cn1 (centres undefined)	–	–	–	–	·
COC(=O)c1sc2nc3c(cc2c1N)C(=O)CC(C)(C)C3	83	–	–	–	·
CCn1c(=O)c(CCC(=O)NCC2CCCO2)c(C)c2c(C)nn(-c3ccccc3)c21 (centres undefined)	–	40.2	–	–	–
Cc1nn(C(C)C(=O)NC2CCC(C)CC2)c(=O)c2nn(-c3ccccc3)c(C)c12 (centres undefined)	–	–	–	–	·
O=C(COc1ccc2ccccc2c1Br)N1CCCCC1	–	–	–	–	·
CCN(CC)S(=O)(=O)c1cccc(-c2cn3cc(C)ccc3n2)c1	–	39.3	–	–	–
COc1ccc(NC(=O)c2oc3ccccc3c2NC(=O)c2ccc3c(c2)OCO3)cc1	·	42	–	–	–
COc1ccc(-c2ccc(C(=O)NC3CCCCC3)c3occc23)c(C)c1	·	40	·	·	–
Cc1cc(NC(=O)C(C)SCC(=O)OCc2ccc([N+](=O)[O-])cc2)no1 (centres undefined)	–	–	–	–	·
CCOc1ccc(NC(=O)COC(=O)c2ccc3ncsc3c2)cc1OCC	–	65.1	–	·	–
CN(C)c1ccc(/C=N/NC(=O)C2CC2c2ccccc2)cc1 (centres undefined)	–	53.8	–	–	+
Cc1ccc(-c2ccc(C(=O)Nc3ccccc3)o2)c2ccccc12	–	40	–	–	–
CCN(CC)c1ccc(/C=N/NC(=O)C2CC2)cc1	·	51.0	–	–	+
Cc1ccccc1OCC(=O)N1N=C(c2cccnc2)CC1(O)C(F)(F)F (centres undefined)	–	–	–	–	·
SMILES	Pemphigus Ab inh	Neddyl block	Arr AP2 block	Efflux pump mplx	Neddyl conf
CCn1c(/C=C/c2c[nH]c3ccccc23)nc2ccccc2c1=O	–	–	–	–	·
Cc1cc(C)c(NC(=O)CNC(=O)c2cc(C3CC3)nc3c2cnn3C(C)C)c(C)c1	–	·	·	·	·
COC(=O)c1cc(=O)nc2sc(-c3cccs3)nn12	–	48.9	–	–	–
Nc1c(C(=O)Nc2ccc3c(c2)OCCO3)nnn1Cc1cccc(F)c1	–	40.3	–	–	–
Cc1noc(/C=C/N(C)C)c1S(=O)(=O)N1CCCC(C(=O)NCc2ccccc2Cl)C1 (centres undefined)	–	–	–	–	·
O=C(N/N=C/c1cc(Br)ccc1O)C(c1ccncc1)N1CCOCC1 (centres undefined)	–	47	–	–	·
O=C(c1c(F)cccc1F)N1CCN(c2ncccn2)CC1	–	–	–	–	·
O=C(CSc1nnc2ccc(-c3ccccc3)nn12)NCC1CCCO1 (centres undefined)	–	42	–	–	+
CN(C)/C=C1\SC(=S)N(N2C(=O)C3C4C=CC(C4)C3C2=O)C1=O (centres undefined)	–	–	–	–	·
C=CC[C@H](CC(=O)N(CCO)Cc1ccccc1)C(=O)N[C@H](COC(=O)[C@@H](CC=C)Cc1ccc(F)cc1)Cc1c[nH]c2ccccc12	–	–	–	–	·
Cc1ccc(NC(=O)Nc2cnccn2)cc1Cl	–	–	–	–	·
Fc1cccc(F)c1C(Nc1nncs1)Nc1nncs1	·	–	·	·	·
COc1ccc(-c2c(C)nn3c(NC4CCCC4)cc(C)nc23)cc1OC	–	48	–	–	–
Cc1cc(-c2ccccc2)nc(N(C)N)c1S(C)(=O)=O	–	39	–	–	–
CC(=O)N(CC(=O)Nc1nn(-c2ccccc2)nc1C(N)=O)Cc1ccccc1	·	·	–	–	·
COc1ccc2sc(NC(=O)c3ccco3)nc2c1	–	40	–	–	–
CC/C(=N\Nc1ccnc2cc(Cl)ccc12)c1ccc(O)cc1	·	41.1	–	–	–
CCOC(=O)Cn1nnnc1C(CC)N(Cc1cccs1)Cc1cc2cc(C)ccc2[nH]c1=O (centres undefined)	–	–	–	–	·
O=C1CC(C(=O)N(CC2CCCO2)C(C(=O)NC2CCCCC2)c2ccncc2)CS1 (centres undefined)	–	–	–	–	·
COC(=O)C1(Cc2ccc(O)cc2)OC(=O)C(O)=C1c1ccc(O)cc1 (centres undefined)	·	–	–	–	·
COc1ccc(CNC(=O)OCc2nccnc2C(=O)Nc2ccc(Br)cn2)cc1	–	–	–	–	·
Cc1nc(C(=O)NCCCO)cc2c1[nH]c1ccccc12	–	43.6	–	–	–
COC(=O)c1cc(=O)nc2sc(-c3ccc(F)cc3)nn12	–	–	–	–	·
Cc1ccc2c3c([nH]c2c1)C(=O)CC(C)(C)S3	–	46.0	–	–	–
COc1ccc(-c2cc(C(=O)NC3CCCC3)c3ccccc3n2)cc1OC	–	40	–	–	–
SMILES	Pemphigus Ab inh	Neddyl block	Arr AP2 block	Efflux pump mplx	Neddyl conf
CC(=O)N1CCN(c2ccc(S(=O)(=O)NCCN(C(C)C)C(C)C)cc2[N+](=O)[O-])CC1	–	–	–	–	·
COc1ccc(/C=C/C(=O)NCCN2CCOCC2)cc1OC	–	–	–	–	·
c1ccc2c(c1)c1c(c3ccccc32)CN2CCCC2C1 (centres undefined)	·	43	–	·	–
CCCc1cc(=O)oc2cc(C)cc(OCC(=O)Nc3ccccn3)c12	·	·	–	–	·
O=C(NC1CCCc2c1cnn2-c1cc(F)cc(F)c1)c1ccccn1 (centres undefined)	–	–	–	5.3	·
COC(=O)c1[nH]c2cc(OC)ccc2c1NC(=O)c1ccc2c(c1)OCO2	·	42	–	–	–
COc1ccc(-c2cc(C(=O)NCC(c3ccco3)N(C)C)c3ccccc3n2)cc1OC (centres undefined)	–	41	–	–	–
COc1ccc2c(c1)c1ccccc1n2C	–	–	–	–	·
